From PubChem BioAssay
Hits are enriched below; roughly 1.9% of the tested compounds scored in any of these assays.
Rev-erbA mod: modulators of Rev-erb alpha DNA binding, primary screen, biochemical, FITC-DNA, fluorescence polarization, uHTS | Nuclear receptor subfamily 1 group D member 1 (Homo sapiens), P20393 | Rev-erbα–FITC-DNA binding, 90 min | activity, % at 10 µM | hit rate 0.79% among 370,000 | AID 1259318, 2017;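 active means activity above about 14%, limit read from the data; passing the limit was not always enough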;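 further: 0% = DMSO wells with 35 nM protein and 100% = DMSO wells with 750 nM protein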
Rce1 inhib: yeast Rce1p protease inhibitors, primary screen, biochemical, fluorescence, cell-free homogeneous; AID 2563, 2010; calls only; hit rate 0.27% among 290,000; yeast membranes, quenched prenylated peptide cleavage fluorescence; CAAX prenyl protease 2 (Saccharomyces cerevisiae (strain ATCC 204508 / S288c)), Q03530;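 active means fall in fluorescence gain of 50% or more versus controls, with final raw signal at or below 3038400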;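 further: plate controls were neutral control wells for no effect and wells lacking membranes for full effect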
Target sequence (Q03530 whole entry, looked up): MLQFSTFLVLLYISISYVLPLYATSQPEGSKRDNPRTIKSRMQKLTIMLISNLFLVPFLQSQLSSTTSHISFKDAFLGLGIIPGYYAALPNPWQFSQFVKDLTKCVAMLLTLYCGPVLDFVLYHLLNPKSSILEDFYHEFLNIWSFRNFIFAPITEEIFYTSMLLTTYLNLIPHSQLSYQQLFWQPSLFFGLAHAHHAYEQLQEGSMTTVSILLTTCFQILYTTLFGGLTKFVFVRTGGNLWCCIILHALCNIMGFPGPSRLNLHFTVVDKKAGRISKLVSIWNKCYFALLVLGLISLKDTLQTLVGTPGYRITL
PG9 Ab binder: binders of HIV-1 gp120 antibody PG9, primary screen, biochemical, TR-FRET. HIV-1 gp120 / PG9 antibody interaction. inhibition, % at 6.7 µM. TR-FRET gp120-PG9 antibody binding. hit rate 0.43% among 360,000; in the data active means inhibition above about 8.5%
MIN6 prolif: inducers of MIN6 beta-cell proliferation, primary screen, ATP luminescence, uHTS. AID 2380, 2010. hit rate 0.29% among 330,000. proliferation, % at 10 µM. MIN6 cells proliferation, ATPlite luminescence, 48 h; cells starved in 0.2% serum; 100% = growth in 10% serum;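 active means compounds whose signal lies at least 3.5 SD above the mean of all wells on their plate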;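 further: 0% = DMSO-treated cells in low-serum medium and 100% = 10% serum control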
UCH37 inh: inhibitors of human UCH37 deubiquitinase, primary screen, biochemical, Ub-AMC cleavage, fluorescence. Ubiquitin carboxyl-terminal hydrolase isozyme L5 (Homo sapiens), Q9Y5K5. purified proteasome/UCH37. inhibition, % (test concentration not listed). hit rate 0.33% among 330,000. AID 588478, 2011;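 active means mean inhibition over replicate wells above about 20%, limit read from the data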;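 further: 0% = compound-free wells with enzyme and 100% = wells lacking proteasome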
Target sequence (Q9Y5K5 whole entry, looked up): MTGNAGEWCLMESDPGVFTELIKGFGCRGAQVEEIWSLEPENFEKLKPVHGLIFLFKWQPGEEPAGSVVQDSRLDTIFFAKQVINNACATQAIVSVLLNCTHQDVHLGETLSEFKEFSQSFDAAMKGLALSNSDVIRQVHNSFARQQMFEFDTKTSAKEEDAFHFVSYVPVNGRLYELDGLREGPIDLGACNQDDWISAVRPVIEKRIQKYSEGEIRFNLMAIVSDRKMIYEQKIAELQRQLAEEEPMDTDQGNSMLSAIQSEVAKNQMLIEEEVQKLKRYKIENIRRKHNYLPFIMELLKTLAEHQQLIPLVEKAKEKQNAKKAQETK
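Material: Human UCH37 enzyme supplied as purified proteasome complex | Schedule: 30 min preincubation with enzyme, 25 min cleavage at room temperature | Detection: AMC fluorescence 355/460 nm | Measure: % inhibition of Ub-AMC cleavage fluorescence | Controls: Wells without proteasome as full block, compound-free enzyme plus substrate as uninhibited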
CR mimetic SO: reduction of superoxide in aged yeast, primary screen, HTS | S. cerevisiae aged cells, superoxide DHE fluorescence; active compounds read low | superoxide response (% of plate mean), % at 10 µM | hit rate 0.18% among 330,000 | AID 2690, 2010;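 active means superoxide response under a set limit, about three screen SD below normal, cut at about 65% in these data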;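 further: yeast aged for seven days with compound at 30 °C before DHE staining; 100% = average MFI of all compound-treated wells on the plate with controls excluded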
UCH37 confirm: retest of human UCH37 deubiquitinase inhibitors, confirmation, biochemical, Ub-AMC cleavage rate, fluorescence. shares compounds with UCH37 inh. Proteasome-bound UCH37. inhibition, % at 20 µM. hit rate 27% among 480;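 active means average inhibition over replicates above about 50%, so the earlier screening hit is confirmed, limit read from the data; inactive means the rest, counted as false positives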;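 further: based on cleavage rate fitted by regression over a 30 min kinetic read; 0% = proteasome plus Ub-AMC and 100% = Ub-AMC without proteasome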
PG9 binder conf: binders of anti-gp120 antibody PG9, confirmation, biochemical, TR-FRET | shares compounds with PG9 Ab binder | TR-FRET PG9 antibody binding | inhibition, % at 6.7 µM | hit rate 90% among 1,500; in the data active means inhibition above about 9%
PGV04 counter: binders of control antibody PGV04, counter-screen for PG9 antibody binder project, biochemical, TR-FRET, distinct HIV envelope site; shares compounds with PG9 Ab binder; TR-FRET PGV04 antibody-gp120 binding; inhibition, % at 6.7 µM; hit rate 95% among 1,500; in the data active means inhibition above about 9.5%
PG9 binder DR: small-molecule binders of antibody PG9, dose response, biochemical, TR-FRET, HIV-1 gp120 antibody; AID 651848, 2012; IC50, µM; shares compounds with PG9 Ab binder; TR-FRET PG9 antibody-gp120 binding inhibition; 95 tested, under 10 active; in the data active means IC50 below about 10 µM
PGV04 binding DR: binders of control antibody PGV04, dose response, counter-screen for PG9 antibody binder project, biochemical, TR-FRET, distinct HIV envelope site; shares compounds with PG9 Ab binder; TR-FRET binding to control antibody PGV04; IC50, µM; hit rate 20% among 95; AID 651937, 2012
PG126 DR counter: binders of control antibody PG126, dose response, counter-screen for PG9 antibody binder project, biochemical, TR-FRET, distinct HIV envelope site. shares compounds with PG9 Ab binder. TR-FRET binding to antibody PG126, counterscreen. IC50, µM. hit rate 20% among 95
Rev-erbA confirm: modulators of Rev-erb alpha DNA binding, confirmation, biochemical, FITC-DNA, fluorescence polarization, single point | shares compounds with Rev-erbA mod | 90 min | activation, % at 25 µM | hit rate 61% among 3,000;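 active means activation at or above a set limit, or at least 3 SD above the negative control mean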;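 further: 0% = 35 nM protein with DMSO and 100% = 750 nM protein high control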
RORg counter: modulation of RORgamma DNA binding, dose response, counter-screen for Rev-erb alpha modulator project, biochemical, fluorescence polarization, FITC-DNA; IC50, µM; purified RORgamma protein-FITC-DNA binding; AID 1259320, 2017; hit rate 8% among 910; shares compounds with Rev-erbA mod;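 active means Compounds whose fitted half-maximal concentration for disrupting protein-DNA binding is below 10 micromolar; the record names Rev-erb in its text, so the target is in doubt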
* = called active by the depositor; i = inactive; nt = no result given. Unless noted, no stated cut-off is given here; in the data, active means IC50 below about 9 µM; inactive means the rest.

SMILES	Rev-erbA mod	Rce1 inhib	PG9 Ab binder	MIN6 prolif	UCH37 inh	CR mimetic SO	UCH37 confirm	Rev-erbA confirm	others
CCc1nnc(NS(=O)(=O)c2ccc(Nc3ccc([N+](=O)[O-])c4nonc34)cc2)s1	21.4*	i	-3.5	-0.8	34.6*	142.0	30.6	33.1*	RORg counter=>40
CC(=NNC(=O)c1cc(-c2cccc(OC(C)C)c2)nc2ccccc12)c1cccnc1	nt	nt	nt	nt	-2.4	nt	nt	nt
Cc1ccc(/C=C/c2ccc(N(C)C)cc2)[n+](C)c1	37.2*	i	-19.5	-5.1	27.2*	92.3	30.4	50.1*	RORg counter=i
O=C1Cc2ccccc2C(=O)N1c1ccccc1	-1.3	i	-2.3	-2.0	-5.6	110.6	nt	nt
O=C(NN=Cc1ccccc1O)c1cccc2ccccc12	nt	nt	nt	nt	-4.1	nt	nt	nt
C=CCN1C=CC(=CC=C(C#N)C#N)C=C1	32.0*	i	-10.3	-1.3	28.8*	101.9	20.0	21.5*
CC(=O)NCCNc1nc2c(-c3ccccc3)nnn2c2ccccc12	2.8	i	1.2	-0.9	-189.1	98.6	nt	nt
O=C(COC(=O)c1sc2ccccc2c1Cl)Nc1ncc(Cl)cc1Cl	51.9*	i	20.5*	-2.0	nt	104.1	nt	36.0*	PG9 binder conf=22.1*;PGV04 counter=44.8*;RORg counter=>40
CCCN1C=CC(=CC=C(C#N)C#N)C=C1	27.9*	i	-13.0	-0.7	38.2*	106.2	25.6	13.1
CC1Cc2ccccc2N1C(=O)COC(=O)c1ccc(N(C)C)cc1 (centres undefined)	6.2	nt	11.8*	-2.0	-5.4	123.2	nt	nt	PG9 binder conf=13.1*;PGV04 counter=15.9*
CCSc1nc(-c2ccc(OC)cc2)cc(-c2ccccc2)c1C#N	20.8	i	0.9	-5.9	-3.1	105.1	nt	nt
NS(=O)(=O)c1ccc(Nc2ccc([N+](=O)[O-])c3nonc23)cc1	26.7*	i	-6.7	-3.1	26.1*	120.4	5.3	16.7
CC1=Nc2ccccc2/C1=C/c1sc(=S)n(-c2cccc(C(=O)O)c2)c1O	47.9*	i	0.1	nt	26.5*	nt	56.7*	51.9*	RORg counter=>40
CC(C)NC(=O)/C(C#N)=C/c1ccc(N(C)C)o1	24.8*	i	-29.9	-2.2	32.4*	96.2	34.4	7.4
N#C/C(=C\c1ccc(N2CCOCC2)o1)C(=O)NC1CCCCC1	11.2	i	-10.8	-2.2	29.6*	78.9	20.2	nt
COC(=O)Cn1c(=NC(=O)CSCC(=O)Nc2cc(C)on2)sc2cc(C(=O)OC)ccc21	5.1	i	-1.8	-3.4	2.2	91.0	nt	nt
O=C(OCCN1C(=O)c2ccccc2C1=O)c1ccc(S(=O)(=O)N2CCCCCC2)cc1	3.1	i	0.5	-4.2	0.6	98.1	nt	nt
CC(=NNC(=O)c1ccc(Cl)cc1)c1ccc2[nH]ccc2c1	nt	nt	nt	nt	-3.9	nt	nt	nt
O=c1[nH]c2cc(O)ccc2c2ccccc12	-3.2	nt	36.7*	nt	nt	nt	nt	nt	PG9 binder conf=38.5*;PGV04 counter=47.5*
Cn1c(/C=C/c2ccc(Br)cc2)nc2ccccc2c1=O	14.3	i	45.5*	-0.1	-53.8	120.5	nt	nt	PG9 binder conf=14.9*;PGV04 counter=28.8*
c1ccc(N2CCN(Cc3cnc(N4CCOCC4)s3)CC2)cc1	-1.9	i	0.6	-2.9	5.5	106.3	nt	nt
COc1ccc(-c2cn(N=Cc3ccc(Cl)cc3Cl)c(N)n2)cc1	nt	nt	nt	nt	2.2	nt	nt	nt
COc1cc(NC(=O)CSc2nc3ccccc3cc2Cc2ccccc2)cc(OC)c1	2.8	i	-2.0	-1.7	2.2	89.6	nt	nt
Cc1cccc(NC2=C(NC(=O)c3ccccc3)C(=O)c3ccccc3C2=O)c1	-5.7	i	-13.0	-5.6	51.8*	114.6	41.5	nt
CC(CC(=O)Nc1cccc2c1CCCC2)=NNC(=O)c1ccccc1N	nt	nt	nt	nt	-190.2	nt	nt	nt
CC1CCN(C(=O)Cn2cnc3c(cnn3C(C)(C)C)c2=O)CC1	-0.8	i	11.2*	-3.8	5.7	95.3	nt	nt	PG9 binder conf=7.9;PGV04 counter=10.2*
Cc1c(C#N)c(N)nc2c3c(sc12)NC(=O)CC3c1ccc(Cl)cc1 (centres undefined)	64.6*	i	18.3*	0.0	nt	88.5	nt	44.9*	PG9 binder conf=16.1*;PGV04 counter=32.7*;RORg counter=>40
N#C/C(=C\c1ccc(N2CCOCC2)o1)C(=O)NCC1CCCO1 (centres undefined)	20.7*	i	-17.2	-0.9	30.7*	118.1	40.1	12.7
COc1cc(C(=O)Nc2cc(Cl)ccc2-n2cncn2)ccc1OC(F)F	31.3*	i	10.2*	2.2	-0.6	92.3	nt	16.0	PG9 binder conf=22.7*;PGV04 counter=38.2*
